The values that follow come from ChEMBL document CHEMBL2040749, “Novel polycyclic 'cage'-1,2-diamines as potential anti-tuberculosis agents” (2012).

In this experiment the test system is Mycobacterium tuberculosis. As to the kind of experiment: Antitubercular activity against Mycobacterium tuberculosis H37Rv ATCC 25177after 21 days by BACTEC MGIT 960 method. It counts as functional. The note with it: 504 h. The method in brief:
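Compounds dissolved in 100% methanol (10 mg/mL stock), sonicated, filter-sterilised, diluted in sterile water; twofold serial dilutions, working range 8 to 0.125 µg/mL. Strains grown in Middlebrook 7H9 + OADC at 37 °C; inoculum adjusted to McFarland 1, diluted tenfold to 10^5 CFU/mL into MGIT tubes. Drug-free control received a 1:100 inoculum. MIC is the lowest dilution negative when the control turns positive. Triplicate.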
As a reminder, the MIC is the lowest concentration that inhibits growth of the organism. Regarding `CC(C)=CCC/C(C)=C/CNCCN[C@@H]1C2C3CC4C5C3CC2C5C41.Cl.Cl` (mixture of isomers), the MIC was 1 µg/mL. For the molecule `CC(C)=CCC/C(C)=C/CNCCN1[C@H]2C3C4CC5C6C4C2C6[C@@]1(O)C53.Cl.Cl` (mixture of isomers), the MIC was 1 µg/mL. `CC(C)=CCC/C(C)=C/CNCCNC1C2C3CC4C5CC(C42)C1C53.Cl.Cl` (racemic) showed an MIC of 0.5 µg/mL.

In turn, `CC(C)=CCC/C(C)=C/CNC(=O)CN1[C@H]2C3C4CC5C6C4C2C6[C@@]1(O)C53` (mixture of isomers) came in with an MIC of 1 µg/mL. Under `CC(C)=CCC/C(C)=C/CNCCN[C@]12O[C@H]3C4C5CC(C6C5C3C61)C42.Cl.Cl` (mixture of isomers) stands 1 µg/mL; under `CC(C)=CCC/C(C)=C/CNCCNC1C2CC3CC(C2)CC1C3.Cl.Cl` (stereo not drawn), 0.5 µg/mL; under `CC(C)=CCC/C(C)=C/CNCC(=O)N[C@]12O[C@H]3C4C5CC(C6C5C3C61)C42` (mixture of isomers), 1 µg/mL. In turn, `CC(C)=CCC/C(C)=C/CNCCN[C@@H]1C2C3CC4C5C3C1C5[C@@H](O)C42.Cl.Cl` (mixture of isomers) showed an MIC of 0.5 µg/mL.
